From ChEMBL document CHEMBL1125458, “3-O-alkylascorbic acids as free radical quenchers. 3. Protective effect on coronary occlusion-reperfusion induced arrhythmias in anesthetized rats” (1992)

Columns and labels:
[1] = species: Rattus norvegicus; assay: Inhibition of lipid peroxidation in rat liver microsomes.; type: functional; set-up: concentration or dose not given beside the values; settings: dose or concentration not given here
How it was run: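 Wistar rat liver microsomes (2.0 mg protein) in 83.5 mM KCl, 37.2 mM Tris-HCl pH 7.4 with 1 mM ADP, 10 µM FeCl3, 0.02 mM NADPH; compound added in DMF, tested at 10^-5 M. 37 °C, 20 min. Malondialdehyde measured by thiobarbituric acid method, A532; % inhibition, mean ± SD, n = 3–6.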

[2] = test system: Rattus norvegicus; assay: Effect (10 mg/kg, iv) on coronary reperfusion-induced arrhythmias was assessed in anesthetized rats.(Intervals of ventricular tachycardia (VT)+ventricular fibrillation (VF) within 600 s.; type: functional, Cardiac ventricle
[3] = species: Rattus norvegicus; assay: Inhibitory effect on production of active oxygen species by rat peritoneal exudate macrophages; type: functional; set-up: concentration or dose not given beside the values
How it was run: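 Peritoneal exudate macrophages harvested 3 days after ip liquid paraffin (male Wistar rats), >90% viable. Assay: 125 mM sodium phosphate pH 6.5, 0.08 mM EDTA, 1.2 U LDH, 0.32 mM NADH, (2–3) × 10^6 cells, compound in DMF, 1 × 10^-4 M. Started with NADH.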

[4] = species: Cavia porcellus; assay: Inhibitory activity on atrial rate in isolated Guinea pig right atrea at 0.01 mg/mL concentration; type: functional, Cardiac atrium
How it was run: (§1)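 Right atria from male Hartley guinea pigs (450–550 g), loaded at 0.5 g, in Tyrode's solution at 37 °C gassed with 95% O2/5% CO2. Equilibrated at least 30 min until rate stable within 5 beats/min; spontaneous rate and contractile force recorded on polygraph after compound addition.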

[5] = test system: Rattus norvegicus; assay: Effect (0.3 mg/kg, iv) on coronary reperfusion-induced arrhythmias was assessed in anesthetized rats.(Intervals of ventricular tachycardia (VT)+ventricular fibrillation (VF) within 600 s.; type: functional, Cardiac ventricle
[6] = test system: Rattus norvegicus; assay: inhibitory activity was tested against anesthetized rats at 10 mg/kg; type: functional
[7] = test system: Rattus norvegicus; assay: Effect (10 mg/kg, po) on coronary reperfusion-induced arrhythmias was assessed in anesthetized rats.(Intervals of ventricular tachycardia (VT)+ventricular fibrillation (VF) within 600 s.; type: functional, Cardiac ventricle
How it was run: (§2)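 Male Wistar rats (350–450 g) dosed orally 1 h before occlusion, then anesthetized with pentobarbital (60 mg/kg ip) and ventilated. LAD ligated 5 min, reperfused 10 min; VT plus VF durations summed within 600 s. Mean ± SE, n = 5–10; line 2 value is the minimum effective dose.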

[8] = species: Cavia porcellus; assay: Inhibitory activity on atrial rate in isolated Guinea pig right atrea at 0.03 mg/mL concentration; type: functional, Cardiac atrium; how it was run: as §1
[9] = species: Cavia porcellus; assay: Inhibitory activity on atrial contractility in isolated Guinea pig right atrea at 0.003 mg/mL concentration; type: functional, Cardiac atrium; how it was run: as §1
[10] = species: Cavia porcellus; assay: Inhibitory activity on atrial contractility in isolated Guinea pig right atrea at 0.03 mg/mL concentration; type: functional, Cardiac atrium; how it was run: as §1
[11] = test system: Rattus norvegicus; assay: Change in heart rate was measured at mg/kg dose(iv) in anesthetized rats; type: functional
How it was run: (§3)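 Anesthetized male Wistar rats (pentobarbital 60 mg/kg ip); compound in saline/1% olive oil/1% Tween 80 given by femoral vein. Lead II ECG recorded and heart rate read by beat-to-beat tachograph for 10 min after dosing; change in beats/min, mean ± SE, n = 3–4.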

[12] = test system: Rattus norvegicus; assay: Antiarrhythmic activity against anesthetized rats after intravenous administration; type: functional, Heart
[13] = test system: Rattus norvegicus; assay: Antiarrhythmic activity against anesthetized rats after peroral administration; type: functional, Heart; how it was run: as §2
[14] = test system: Rattus norvegicus; assay: Change in arterial blood pressure was measured at 0.3 mg/kg dose(iv) in anesthetized rats; type: functional, Artery
How it was run: (§4)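 Male Wistar rats, pentobarbital 60 mg/kg ip, supine. Compound suspended in saline with 1% olive oil and 1% Tween 80, injected via femoral vein. Femoral arterial pressure monitored 10 min after injection; change in mmHg, mean ± SE, n = 3–4.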

[15] = species: Cavia porcellus; assay: Inhibitory activity on atrial rate in isolated Guinea pig right atrea at 0.003 mg/mL concentration; type: functional, Cardiac atrium; how it was run: as §1
[16] = species: Cavia porcellus; assay: Inhibitory activity on atrial contractility in isolated Guinea pig right atrea at 0.01 mg/mL concentration; type: functional, Cardiac atrium; how it was run: as §1
[17] = species: Cavia porcellus; assay: Inhibitory activity on atrial contractility in isolated Guinea pig right atria at 0.1 mg/mL concentration; type: functional; settings: Cardiac atrium; how it was run: as §1
[18] = species: Cavia porcellus; assay: Inhibitory activity against atrial rate in isolated Guinea pig right atrea at 0.3 mg/mL concentration; type: functional, Cardiac atrium; how it was run: as §1
[19] = species: Cavia porcellus; assay: Inhibitory activity on atrial contractility in isolated Guinea pig right atria at 0.03 mg/mL concentration; type: functional; settings: Cardiac atrium; how it was run: as §1
[20] = species: Cavia porcellus; assay: Inhibitory activity on atrial contractility in isolated Guinea pig right atria at 0.3 mg/mL concentration; type: functional; settings: Cardiac atrium; how it was run: as §1
[21] = test system: Rattus norvegicus; assay: Effect (30 mg/kg, iv) on coronary reperfusion-induced arrhythmias was assessed in anesthetized rats.(Intervals of ventricular tachycardia (VT)+ventricular fibrillation (VF) within 600 s.; type: functional, Cardiac ventricle
[22] = species: Cavia porcellus; assay: Inhibitory activity on atrial rate in isolated Guinea pig right atria at 0.1 mg/mL concentration; type: functional; settings: Cardiac atrium
How it was run: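 Right atria from male Hartley guinea pigs (450–550 g), held under a 0.5 g load at 37 °C in Tyrode's solution gassed with 95% O2 + 5% CO2. After at least 30 min equilibration (rate stable within 5 beats/min), atrial rate and contractile force of spontaneously beating preparations were recorded on a polygraph with compound present.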

[23] = species: Cavia porcellus; assay: Inhibitory activity on atrial rate in isolated Guinea pig right atria at 0.03 mg/mL concentration; type: functional; settings: Cardiac atrium; how it was run: as §1
[24] = test system: Rattus norvegicus; assay: Change in arterial blood pressure was measured at 30 mg/kg dose(iv) in anesthetized rats; type: functional, Artery; how it was run: as §4
[25] = test system: Rattus norvegicus; assay: Change in heart rate was measured at 10 mg/kg dose(iv) in anesthetized rats; type: functional; how it was run: as §3
[26] = test system: Rattus norvegicus; assay: Effect (30 mg/kg, po) on coronary reperfusion-induced arrhythmias was assessed in anesthetized rats.(Intervals of ventricular tachycardia (VT)+ventricular fibrillation (VF) within 600 s.; type: functional, Cardiac ventricle; how it was run: as §2
[27] = species: Cavia porcellus; assay: Inhibitory activity against atrial contractility in isolated Guinea pig right atrea at 0.03 mg/mL concentration; type: functional, Cardiac atrium; how it was run: as §1
[28] = test system: Rattus norvegicus; assay: Effect (100 mg/kg, po) on coronary reperfusion-induced arrhythmias was assessed in anesthetized rats.(Intervals of ventricular tachycardia (VT)+ventricular fibrillation (VF) within 600 s.; type: functional, Cardiac ventricle; how it was run: as §2
[29] = test system: Rattus norvegicus; assay: Effect (1 mg/kg, iv) on coronary reperfusion-induced arrhythmias was assessed in anesthetized rats.(Intervals of ventricular tachycardia (VT)+ventricular fibrillation (VF) within 600 s; type: functional, Cardiac ventricle
[30] = test system: Rattus norvegicus; assay: Change in heart rate was measured at 30 mg/kg dose(iv) in anesthetized rats; type: functional; how it was run: as §3
[31] = test system: Rattus norvegicus; assay: Change in arterial blood pressure was measured at 10 mg/kg dose(iv) in anesthetized rats; type: functional, Artery; how it was run: as §4
[32] = species: Cavia porcellus; assay: Inhibitory activity against atrial contractility in isolated Guinea pig right atrea at 0.1 mg/mL concentration; type: functional, Cardiac atrium; how it was run: as §1
[33] = species: Cavia porcellus; assay: Inhibitory activity against atrial rate in isolated Guinea pig right atrea at 0.03 mg/mL concentration; type: functional, Cardiac atrium; how it was run: as §1
[34] = species: Cavia porcellus; assay: Inhibitory activity against atrial contractility in isolated Guinea pig right atrea at 0.3 mg/mL concentration; type: functional, Cardiac atrium; how it was run: as §1
[35] = species: Cavia porcellus; assay: Inhibitory activity against atrial rate in isolated Guinea pig right atrea at 0.1 mg/mL concentration; type: functional, Cardiac atrium; how it was run: as §1
[36] = test system: Rattus norvegicus; assay: inhibitory activity was tested against anesthetized rats; type: functional
[37] = test system: Rattus norvegicus; assay: Change in heart rate was measured at 3 mg/kg dose(iv) in anesthetized rats; type: functional; how it was run: as §3
[38] = test system: Rattus norvegicus; assay: Change in arterial blood pressure was measured at 3 mg/kg dose(iv) in anesthetized rats; type: functional, Artery; how it was run: as §4
[39] = test system: Rattus norvegicus; assay: Change in arterial blood pressure was measured at 1 mg/kg dose(iv) in anesthetized rats; type: functional, Artery; how it was run: as §4
[40] = test system: Rattus norvegicus; assay: Change in heart rate was measured at 1 mg/kg dose(iv) in anesthetized rats; type: functional; how it was run: as §3

CCCCCCCCCCCCCCCC(=O)OCC(O)C1OC(=O)C(O)=C1OCC(C)=O (stereo unspecified)
inhibition [1]: 53%
Arrhythmias times [2]: 353

CCCCCCCCC(=O)COC1=C(O)C(=O)OC1C(O)CO (stereo unspecified)
Inhibition [3]: 4.9%
inhibition [1]: 64%
Arrhythmias times [2]: 433

COc1ccc(CCN(C)CCCC(C#N)(c2ccc(OC)c(OC)c2)C(C)C)cc1OC (stereo unspecified) [VERAPAMIL]
Inhibition [4]: 63%
Arrhythmias times [5]: 121
inhibition in vivo at 10 mg/kg [6]: 87%
Arrhythmias times [7]: 56.7
Inhibition [8]: 100%
inhibition [1]: 37%
Inhibition [9]: 49.9%
Inhibition [10]: 100%
Delta heart rate [11]: -70 beats min-1
Efficacy [12]: >0.3 mg/kg
Efficacy [13]: 10 mg/kg
Delta blood pressure [14]: -46.7 mmHg
Inhibition [15]: 37.9%
Inhibition [16]: 77.8%

CCCCc1ccc(C(=O)COC2=C(O)C(=O)OC2C(O)CO)cc1 (stereo unspecified)
inhibition at 100 µg/mL [17]: 52.8%
Inhibition [18]: 25.6%
inhibition at 30 µg/mL [19]: 36.2%
inhibition [1]: 82%
inhibition at 300 µg/mL [20]: 67.1%
Arrhythmias times [21]: 325
inhibition at 100 µg/mL [22]: 17%
inhibition at 30 µg/mL [23]: 8.8%

CCCCCCCCCCCCC(=O)COC1=C(O)C(=O)OC1C(O)CO (stereo unspecified)
Inhibition [3]: 6.3%
Delta blood pressure [24]: -17.7 mmHg
Arrhythmias times [7]: 378.2
Delta heart rate [25]: -8.3 beats min-1
Inhibition [18]: 13%
Arrhythmias times [26]: 313.3
Inhibition [27]: 25%
Arrhythmias times [28]: 85.4
inhibition [1]: 85%
Arrhythmias times [29]: 185
Efficacy [12]: >1 mg/kg
Delta heart rate [30]: -35 beats min-1
Delta blood pressure [31]: -5 mmHg
Efficacy [13]: >30 mg/kg
Inhibition [32]: 30.2%
Inhibition [33]: 12.9%
Inhibition [34]: 41.3%
Inhibition [35]: 14.6%

CCCCCCCCCCCC1OCC(C2OC(O)=C(O)C2=O)O1 (stereo unspecified)
Arrhythmias times [26]: 420.8
Inhibition [36]: 19%
Delta heart rate [37]: -75 beats min-1
inhibition [1]: 89%
Arrhythmias times [29]: 186
Efficacy [12]: >1 mg/kg
Efficacy [13]: 30 mg/kg
Delta blood pressure [38]: -30.3 mmHg
Delta blood pressure [39]: -7 mmHg
Delta heart rate [40]: -10.3 beats min-1

O=C1OC(C(O)CO)C(OCC(=O)c2ccccc2)=C1O (stereo unspecified)
inhibition [1]: 1%
Arrhythmias times [21]: 429

CCCCCCCCCCOC1=C(O)C(=O)OC1C(O)CO (stereo unspecified)
Inhibition [3]: 15.9%
Arrhythmias times [26]: 283.6
inhibition [1]: 93%
Arrhythmias times [29]: 291
